Source: ChEMBL document CHEMBL3272197, “Synthesis and in vitro evaluation of 8-hydroxyquinoline analogs as inhibitors of dental plaque” (J Med Chem, 1976)

Columns and labels:
Streptococcus mutans [1] = assay: Antibacterial activity against Streptococcus mutans 6715 assessed as growth inhibition at 10^-4 M after 24 hrs; assay type: functional; conditions: Streptococcus mutans, 6715, 24 h; read-out: GI
How it was run: (§1)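 Test compounds as HCl salts were added in aqueous solution to sterile trypticase broth with 50% sucrose stock, then inoculated with a 24-hr culture of S. mutans 6715. Cultures were incubated anaerobically (Gaspak) at 37°. Bacterial growth was scored at 24 and 48 hr, with a solvent control run concurrently.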

Streptococcus mutans [2] = assay: Antibacterial activity against Streptococcus mutans 6715 assessed as growth inhibition at 10^-4 M after 48 hrs; assay type: functional; conditions: Streptococcus mutans, 6715, 48 h; read-out: GI; how it was run: as §1
Streptococcus mutans [3] = assay: Antibacterial activity against Streptococcus mutans 6715 assessed as growth inhibition at 10^-5 M after 24 hrs; assay type: functional; conditions: Streptococcus mutans, 6715, 24 h; read-out: GI; how it was run: as §1
Streptococcus mutans [4] = assay: Antibacterial activity against Streptococcus mutans 6715 assessed as growth inhibition at 10^-6 M after 48 hrs; assay type: functional; conditions: Streptococcus mutans, 6715, 48 h; read-out: GI; how it was run: as §1
Streptococcus mutans [5] = assay: Antibacterial activity against Streptococcus mutans 6715 assessed as growth inhibition at 10^-5 M after 48 hrs; assay type: functional; conditions: Streptococcus mutans, 6715, 48 h; read-out: GI; how it was run: as §1
Streptococcus mutans [6] = assay: Antibacterial activity against Streptococcus mutans 6715 assessed as growth inhibition at 10^-6 M after 24 hrs; assay type: functional; conditions: Streptococcus mutans, 6715, 24 h; read-out: GI; how it was run: as §1
Streptococcus mutans [7] = assay: Antibacterial activity against Streptococcus mutans 6715 assessed as inhibition of plaque formation in human teeth at 10^-2 M after 48 hrs; assay type: functional; conditions: Streptococcus mutans, 6715, 48 h
How it was run: (§2)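 Sterilized extracted human teeth were immersed in Me2SO solutions of compound for two 1-min periods, each followed by 1-min air exposure. Teeth were then washed in distilled water for 5 min and incubated anaerobically at 37° in sucrose-containing trypticase broth with S. mutans.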

Streptococcus mutans [8] = assay: Antibacterial activity against Streptococcus mutans 6715 assessed as inhibition of plaque formation in human teeth at 10^-2 M after 24 hrs; assay type: functional; conditions: Streptococcus mutans, 6715, 24 h; how it was run: as §2
Streptococcus mutans [9] = assay: Antibacterial activity against Streptococcus mutans 6715 assessed as inhibition of plaque formation in human teeth at 10^-1 M after 48 hrs; assay type: functional; conditions: Streptococcus mutans, 6715, 48 h; how it was run: as §2
Streptococcus mutans [10] = assay: Antibacterial activity against Streptococcus mutans 6715 assessed as inhibition of plaque formation in human teeth at 10^-1 M after 24 hrs; assay type: functional; conditions: Streptococcus mutans, 6715, 24 h; how it was run: as §2
[11] = 1-Octanol-water partition coefficient, log P of the compound after 90 mins; assay type: physicochemical
How it was run: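 Partitioning between 1-octanol and water. Phase volume ratio and sample amount set so that the aqueous-layer absorbance fell mostly between 0.2 and 0.9 in a 1-cm cell. The aqueous concentration was read spectrophotometrically and the octanol concentration was taken by difference. P = C_octanol/C_H2O. At least triplicate determinations used different sample amounts, and the mean log P is reported.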

SMILES | inhibition of growth at 100 µM (Streptococcus mutans [1]) | inhibition of growth at 100 µM (Streptococcus mutans [2]) | inhibition of growth at 10 µM (Streptococcus mutans [3]) | inhibition of growth at 1 µM (Streptococcus mutans [4]) | inhibition of growth at 10 µM (Streptococcus mutans [5]) | inhibition of growth at 1 µM (Streptococcus mutans [6]) | inhibition at 10000 µM (Streptococcus mutans [7]) | inhibition at 10000 µM (Streptococcus mutans [8]) | inhibition at 100000 µM (Streptococcus mutans [9]) | inhibition at 100000 µM (Streptococcus mutans [10]) | logP at 1.5 h [11]
Oc1ccc(O)c2ncccc12 [listing 1 of 2 here] | 0% | 0% |  |  |  |  |  |  |  |  | 
CC(=O)c1ccc(O)c2ncccc12 [listing 1 of 2 here] | 100% | 100% | 100% | 0% | 0% | 0% |  |  |  |  | 
Oc1cccc2cccnc12 [OXYQUINOLINE] |  |  |  |  |  |  | 0% | 0% | 100% | 100% | 1.94
O=C(O)Cc1ccc(O)c2ncccc12 [listing 1 of 2 here] | 0% | 0% |  |  |  |  |  |  |  |  | 
Oc1cccc2cccnc12 | 100% | 100% | 100% | 0% | 100% | 0% |  |  |  |  | 
OCc1ccc(O)c2ncccc12 [listing 1 of 2 here] | 0% | 0% |  |  |  |  |  |  |  |  | 
O=Cc1ccc(O)c2ncccc12 [listing 1 of 2 here] | 100% | 100% | 0% |  |  |  |  |  |  |  | 
COCc1ccc(O)c2ncccc12 [listing 1 of 2 here] | 100% | 80% | 0% |  |  |  |  |  |  |  | 
Oc1ccc(F)c2cccnc12 [listing 1 of 2 here] | 100% | 100% | 80% | 0% | 0% | 0% |  |  |  |  | 
Oc1ccc(I)c2cccnc12 [listing 1 of 2 here] |  |  |  |  |  |  | 20% | 80% | 100% | 100% | 3.27
CCOC(=O)Cc1ccc(O)c2ncccc12 [listing 1 of 2 here] |  |  |  |  |  |  | 0% | 20% | 80% | 100% | 2.26
OCc1ccc(O)c2ncccc12 [listing 2 of 2 here] |  |  |  |  |  |  |  |  | 0% | 0% | 1
CC(=O)c1ccc(O)c2ncccc12 [listing 2 of 2 here] |  |  |  |  |  |  | 60% | 60% | 100% | 100% | 1.8
N#CCc1ccc(O)c2ncccc12 [listing 1 of 2 here] |  |  |  |  |  |  | 0% | 0% | 80% | 80% | 1.81
Oc1ccc(O)c2ncccc12 [listing 2 of 2 here] |  |  |  |  |  |  | 0% | 0% | 0% | 60% | 1.42
CCOC(=O)Cc1ccc(O)c2ncccc12 [listing 2 of 2 here] | 100% | 100% | 100% | 0% | 0% | 0% |  |  |  |  | 
Oc1ccc(F)c2cccnc12 [listing 2 of 2 here] |  |  |  |  |  |  | 60% | 80% | 80% | 80% | 2.3
COC(=O)Cc1ccc(O)c2ncccc12 [listing 1 of 2 here] | 100% | 100% | 60% | 0% | 0% | 0% |  |  |  |  | 
COCc1ccc(O)c2ncccc12 [listing 2 of 2 here] |  |  |  |  |  |  | 20% | 20% | 60% | 80% | 1.78
O=Cc1ccc(O)c2ncccc12 [listing 2 of 2 here] |  |  |  |  |  |  | 40% | 40% | 80% | 100% | 1.63
N#CCc1ccc(O)c2ncccc12 [listing 2 of 2 here] | 80% | 20% | 0% |  |  |  |  |  |  |  | 
COC(=O)Cc1ccc(O)c2ncccc12 [listing 2 of 2 here] |  |  |  |  |  |  | 0% | 20% | 100% | 100% | 1.59
O=C(O)Cc1ccc(O)c2ncccc12 [listing 2 of 2 here] |  |  |  |  |  |  |  |  | 0% | 0% | 
Oc1ccc(I)c2cccnc12 [listing 2 of 2 here] | 100% | 100% | 100% | 0% | 60% | 0% |  |  |  |  | 
